Mcl1-Bid inh: Mcl-1/Bid interaction inhibition | Q07820 | TR-FRET Mcl-1/Bid-Dy647 peptide binding, 1536-well | inhibition, % at 21.7 µM | actives 0.97% (n = 220,000) | AID 1021;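 active = compounds that cut the binding signal by more than half at the single screening dose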;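 note: His-tagged Mcl-1 with europium anti-His antibody binding Bid BH3 peptide; 0% = Mcl-1 plus peptide wells and 100% = peptide-only wells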
Target sequence (Q07820 whole entry, looked up): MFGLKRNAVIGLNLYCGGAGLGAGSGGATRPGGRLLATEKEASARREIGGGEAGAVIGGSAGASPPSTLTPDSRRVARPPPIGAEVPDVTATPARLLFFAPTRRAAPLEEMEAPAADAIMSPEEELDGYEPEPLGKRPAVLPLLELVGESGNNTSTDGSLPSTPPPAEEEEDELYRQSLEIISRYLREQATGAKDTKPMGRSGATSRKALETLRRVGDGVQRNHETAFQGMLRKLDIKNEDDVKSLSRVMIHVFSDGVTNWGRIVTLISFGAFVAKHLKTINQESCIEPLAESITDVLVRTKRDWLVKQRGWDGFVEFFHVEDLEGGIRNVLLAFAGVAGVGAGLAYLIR
Mcl-1 Bim block: disrupts Bim peptide binding to human Mcl-1 | Q07820 | Bead-based flow cytometry, Bim peptide-Mcl-1 binding | inhibition, % at 10 µM | actives 0.1% (n = 190,000); in the data active = inhibition above about 40%;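 note: 0% = no compound tracer wells and 100% = peptide blocker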
MCL1-BIM inh: disrupts human MCL1 binding to BIM-BH3 peptide; GST-MCL1 / FITC-Bim-BH3 fluorescence polarization; inhibition, % at 10.9 µM; actives 0.68% (n = 320,000);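 active = inhibition above the mean inhibition of all tested compounds plus 3 SD, set per campaign, cut at about 40% in these data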;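 note: 0% = DMSO wells and 100% = unlabeled Bim-BH3 peptide control; higher means more loss of mP so more displacement of Bim peptide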
EBV gp42 inh: EBV gp42 inhibition; Q1HVG2; Fluorescence polarization binding assay, mP read-out; inhibition, % (tested at 21.74 µM); actives 0.42% (n = 220,000); AID 1085; in the data active = inhibition above about 50%
Mcl1-Noxa inh: disrupts binding of human Mcl-1 to Noxa peptide; inhibition, % at 21.7 µM; AID 1022; TR-FRET Mcl-1/Noxa peptide binding, 2 h; actives 1.5% (n = 220,000); Q07820;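 active = compounds that cut the protein-peptide binding signal by more than 50% relative to plate controls in a single-dose test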;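 note: His-tagged Mcl-1 with rhodamine Noxa BH3 peptide and terbium anti-His antibody; 0% = Mcl-1 plus Noxa peptide wells and 100% = peptide-only wells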
RBBP9 inh: human RBBP9 hydrolase inhibition. recombinant RBBP9, FP-Rh probe fluorescence polarization. inhibition, % at 7.94 µM. actives 0.2% (n = 220,000). AID 1515;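 active = inhibition above the campaign mean of all tested compounds plus 3 SD, cut at about 14% in these data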;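 note: plate controls were DMSO wells with RBBP9 for no effect and wells lacking RBBP9 protein for full effect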
Target sequence (O75884 whole entry, looked up): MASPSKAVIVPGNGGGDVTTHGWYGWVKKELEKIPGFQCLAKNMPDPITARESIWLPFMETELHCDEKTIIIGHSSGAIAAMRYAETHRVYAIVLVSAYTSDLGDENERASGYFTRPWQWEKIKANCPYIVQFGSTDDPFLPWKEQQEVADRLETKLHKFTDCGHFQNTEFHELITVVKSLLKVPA
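System: RBBP9 protein | Quantity: 2.5 µM RBBP9 dispensing solution, before mixing | Reagent: FP-Rh probe, 375 nM dispensing solution | Timing: Enzyme-compound preincubation 30 min, then probe labeling 45 min, 25 °C | Measured by: Fluorescence polarization | Read-out: % inhibition | Replication: One well per compound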
* hit, by the source's call. Most compounds without a hit are left out; they make up all but 2.2% or so of the library.

COC(=O)CCCC1=CC2=CC(=O)C(C)(OC(=O)c3cccs3)C(=O)C2=CN1c1ccc(OC)cc1 (configuration not stated) was read as Mcl1-Bid inh -66, MCL1-BIM inh 14, EBV gp42 inh -5 and Mcl1-Noxa inh -31.
`COc1cccc(-c2nn(C)c3sc(C(=O)NCc4ccc(C)o4)cc23)c1` gave Mcl1-Bid inh -8, Mcl-1 Bim block 2, MCL1-BIM inh 3, EBV gp42 inh -10, Mcl1-Noxa inh 60* and RBBP9 inh -15.
Screening Cc1ccc2nc(NC(=O)c3ccccn3)sc2c1 returned Mcl1-Bid inh -84, Mcl-1 Bim block -2, MCL1-BIM inh 10, EBV gp42 inh 0, Mcl1-Noxa inh -16 and RBBP9 inh -4.
COC(=O)c1ccc(-c2nc(O)c(C)s2)cc1 was read as Mcl1-Bid inh -30, Mcl-1 Bim block -3, MCL1-BIM inh 19, EBV gp42 inh -3, Mcl1-Noxa inh 20 and RBBP9 inh -1.
For Cc1cc(C)cc(NC(=O)Nc2c(Br)cnn2C)c1 the results were MCL1-BIM inh 6.
For O=C(O)C(CO)(c1ccccc1)c1ccccc1 the results were MCL1-BIM inh 7.
For Nc1nnc(SCC(=O)N2CCN(c3ccccc3)CC2)n1-c1ccccc1 the results were Mcl1-Bid inh 97*, Mcl-1 Bim block 0, MCL1-BIM inh 2, EBV gp42 inh -8, Mcl1-Noxa inh 41 and RBBP9 inh -2.
For COc1ccc(-c2nc(C(N)=O)c3[nH]c(=O)n(-c4ccccc4OC)c3n2)c(OC)c1 the results were Mcl1-Bid inh -20, Mcl-1 Bim block -3, MCL1-BIM inh 4, EBV gp42 inh -24, Mcl1-Noxa inh -7 and RBBP9 inh -13.
For CCCc1cc(=O)n2[nH]c(-c3ccc(Cl)cc3)cc2n1 the results were MCL1-BIM inh 1.
`COc1ccc(-c2nnc(-c3cc4c(ccc5ccccc54)oc3=O)o2)cc1` gave Mcl1-Bid inh 34, Mcl-1 Bim block 3, MCL1-BIM inh 13, EBV gp42 inh 51*, Mcl1-Noxa inh 64* and RBBP9 inh 1.
Screening Cc1ccc(OCC(=O)Nc2ccc(N3CCCC3)cc2)cc1C returned Mcl1-Bid inh -7, Mcl-1 Bim block 1, MCL1-BIM inh 9, EBV gp42 inh -33, Mcl1-Noxa inh 81* and RBBP9 inh 0.
Cc1cc(C)nc(/N=C(\N)Nc2ccc(C(C)C)cc2)n1 was read as Mcl1-Bid inh -9, MCL1-BIM inh 4, EBV gp42 inh -6, Mcl1-Noxa inh 14 and RBBP9 inh -1.
`COc1cccc(N2CCN(C3CC(=O)N(c4ccc(Cl)c(Cl)c4)C3=O)CC2)c1` (configuration not stated) gave Mcl1-Bid inh 59*, Mcl-1 Bim block -1, MCL1-BIM inh 8, EBV gp42 inh -4, Mcl1-Noxa inh 12 and RBBP9 inh 3.
Screening Clc1ccc2c(N/N=C/c3ccccc3Br)ccnc2c1 returned Mcl1-Bid inh 63*, Mcl-1 Bim block 0, MCL1-BIM inh 8, EBV gp42 inh -62, Mcl1-Noxa inh 58* and RBBP9 inh -8.
`Cc1ccc(CNC(=O)c2c(-c3ccccc3Cl)noc2C)cc1` gave MCL1-BIM inh -1.
Screening CCCNC(=O)C1CCN(c2cc(-c3ccccc3)nc3ncnn23)CC1 returned Mcl1-Bid inh -4, Mcl-1 Bim block 0, MCL1-BIM inh 4, EBV gp42 inh 0, Mcl1-Noxa inh 69* and RBBP9 inh -5.
`O=C(/C=C/c1ccco1)Nc1cccc(S(=O)(=O)N2CCOCC2)c1` gave Mcl1-Bid inh -11, Mcl-1 Bim block 0, MCL1-BIM inh -12, EBV gp42 inh -19, Mcl1-Noxa inh 14 and RBBP9 inh -7.
Screening Cc1nc2ccccn2c1-c1ccnc(=S)[nH]1 returned Mcl1-Bid inh -30, MCL1-BIM inh 6, EBV gp42 inh -6, Mcl1-Noxa inh 57* and RBBP9 inh 1.
`COc1cccc(NC(=S)N2CCn3c(nc4ccccc43)C2)c1` gave Mcl1-Bid inh -36, Mcl-1 Bim block -2, MCL1-BIM inh 7, EBV gp42 inh -12, Mcl1-Noxa inh 13 and RBBP9 inh -7.
Screening COc1ccc(/C=C2/SC(=O)N(CCC(=O)Nc3ccc(S(=O)(=O)Nc4nccs4)cc3)C2=O)cc1 returned Mcl1-Bid inh 42, Mcl-1 Bim block -8, MCL1-BIM inh -7, EBV gp42 inh 4, Mcl1-Noxa inh 96* and RBBP9 inh -3.
For CC(=O)Nc1ccc(-c2csc(NC(=O)C3CC(=O)N(c4ccc5c(c4)OCCO5)C3)n2)cc1 (configuration not stated) the results were Mcl1-Bid inh -31, MCL1-BIM inh 3, EBV gp42 inh 1, Mcl1-Noxa inh 87* and RBBP9 inh -1.
CC(C)CN(C(=O)COC(=O)CNC(=O)c1ccccc1F)c1c(N)n(Cc2ccccc2)c(=O)[nH]c1=O was read as MCL1-BIM inh -15.
For O=C(NCc1cccnc1)c1cc2nc(-c3ccc4c(c3)OCO4)cc(C(F)(F)F)n2n1 the results were Mcl1-Bid inh 83*, Mcl-1 Bim block 3, MCL1-BIM inh 3, EBV gp42 inh 10, Mcl1-Noxa inh 47 and RBBP9 inh -3.
`Cc1ccc(/C=C/C(=O)NCc2ccc(S(N)(=O)=O)cc2)o1` gave Mcl1-Bid inh -41, Mcl-1 Bim block -5, EBV gp42 inh -4, Mcl1-Noxa inh 53* and RBBP9 inh -9.
`CC(=O)c1ccc(NC(=O)CSc2nnc(-c3ccco3)c(-c3ccco3)n2)cc1` gave Mcl1-Bid inh -77, Mcl-1 Bim block 9, MCL1-BIM inh 33, EBV gp42 inh 13, Mcl1-Noxa inh 79* and RBBP9 inh 1.
CCOc1cc(/C=C(/C#N)c2nc3ccccc3[nH]2)ccc1OCc1ccc(C(=O)O)o1 was read as Mcl1-Bid inh -18, Mcl-1 Bim block 7, MCL1-BIM inh -7, EBV gp42 inh -6, Mcl1-Noxa inh 52* and RBBP9 inh -4.
Screening COC(=O)c1ccc2c(=O)sc(N3CCC(C(N)=O)CC3)nc2c1 returned Mcl1-Bid inh -25, Mcl-1 Bim block -1, MCL1-BIM inh 20, EBV gp42 inh 85*, Mcl1-Noxa inh 12 and RBBP9 inh -1.
`COc1cc(NCCCCCCCN)c2ncccc2c1` gave Mcl1-Bid inh -23, Mcl-1 Bim block 22, MCL1-BIM inh 1, EBV gp42 inh -14, Mcl1-Noxa inh 32 and RBBP9 inh 2.
Screening O=[N+]([O-])c1cc2cccnc2c2ncccc12 returned Mcl1-Bid inh -23, MCL1-BIM inh 8, EBV gp42 inh -8, Mcl1-Noxa inh -25 and RBBP9 inh 4.

Source: PubChem (several laboratories)
